Laboratory results: ChEMBL document CHEMBL4334435, “A focused structure-activity relationship study of psoralen-based immunoproteasome inhibitors” (Medchemcomm, 2019)
Calls of active or inactive are those of the source. The calls are words filed in the database; no cut-off is given here.

Test system: PBMC
Assay: Inhibition of LPS-induced IL-10 secretion in human PBMC at 10 uM preincubated for 1 hr followed by LPS addition and measured after 24 hrs by cytometric bead array-based FACS analysis
Format: functional, cell-based
Conditions: not given

SMILES	inhibition
Cc1c(-c2nsc(=O)o2)c(=O)oc2cc3occ(C4CCCCC4)c3cc12	Active
CCc1ccc(-c2coc3cc4oc(=O)c(-c5nsc(=O)o5)c(C)c4cc23)cc1	Active

Biological target: T1, Proteasome subunit beta type-8 (Homo sapiens) (UniProt P28062)
T1 sequence (whole entry): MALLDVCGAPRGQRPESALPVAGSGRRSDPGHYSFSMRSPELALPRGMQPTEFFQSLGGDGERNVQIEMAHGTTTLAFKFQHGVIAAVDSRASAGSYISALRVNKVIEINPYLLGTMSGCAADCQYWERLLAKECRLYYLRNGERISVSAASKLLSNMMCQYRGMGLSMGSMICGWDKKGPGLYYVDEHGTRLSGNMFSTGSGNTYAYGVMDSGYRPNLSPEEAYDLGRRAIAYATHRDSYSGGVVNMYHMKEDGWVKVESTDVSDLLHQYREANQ
Assay: Irreversible inhibition of human immunoproteasome beta 5i subunit assessed as recovery of enzyme activity at 1060 nM using Suc-LLVY-AMC as substrate preincubated for 30 mins followed by 100-fold diluted substrate addition by rapid dilution assay relative to control
Parameters: scale not given: the % may be the effect or the level left
Conditions: not given

SMILES	Activity [%]
Cc1c(-c2nsc(=O)o2)c(=O)oc2cc3occ(C4CCCCC4)c3cc12	22

Species: Homo sapiens
Assay: Selectivity ratio of IC50 for human constitutive proteasome beta 5 subunit to IC50 for human immunoproteasome beta 5i subunit
Conditions: not given

SMILES	Ratio IC50
Cc1c(-c2nsc(=O)o2)c(=O)oc2cc3occ(-c4ccccc4)c3cc12	80

Biological target: T2, Proteasome subunit beta type-10 (Homo sapiens) (UniProt P40306)
T2 sequence (whole entry): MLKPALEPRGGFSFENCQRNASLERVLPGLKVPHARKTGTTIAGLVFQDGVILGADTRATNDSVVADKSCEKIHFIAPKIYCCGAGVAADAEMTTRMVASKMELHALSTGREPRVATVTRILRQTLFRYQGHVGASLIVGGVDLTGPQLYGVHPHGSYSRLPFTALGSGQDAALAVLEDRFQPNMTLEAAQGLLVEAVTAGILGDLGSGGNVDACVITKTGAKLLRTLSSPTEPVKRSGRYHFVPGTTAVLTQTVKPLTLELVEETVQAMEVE
Assay: Inhibition of human immunoproteasome beta 2i subunit at 10 uM using Boc-LRR-AMC as substrate preincubated for 30 mins followed by substrate addition measured for 120 mins by fluorescence based assay
Conditions: not given
How it was run: (§1)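 Purified human immunoproteasome or constitutive proteasome subunit activities measured with fluorogenic substrates in presence of 10 μM compound; reported as residual activity.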

SMILES	inhibition
Cc1c(-c2nsc(=O)o2)c(=O)oc2cc3occ(C4CCCCC4)c3cc12	inactive
Cc1c(-c2nsc(=O)o2)c(=O)oc2cc3occ(C4CCCC4)c3cc12	inactive
CCc1ccc(-c2coc3cc4oc(=O)c(-c5nsc(=O)o5)c(C)c4cc23)cc1	inactive

Biological target: T3, Proteasome subunit beta type-8 (Homo sapiens, UniProt P28062)
T3 sequence (P28062 whole entry): T1 sequence (whole entry)
Assay: Inhibition of human immunoproteasome beta 5i subunit using Suc-LLVY-AMC as substrate preincubated for 30 mins followed by substrate addition and measured for 120 mins by fluorescence based assay
Conditions: not given

SMILES	IC50 [nM]
Cc1c(-c2nsc(=O)o2)c(=O)oc2cc3occ(C4CCCCC4)c3cc12	106
Cc1c(-c2nsc(=O)o2)c(=O)oc2cc3occ(C4CCCC4)c3cc12	264
Cc1c(-c2nsc(=O)o2)c(=O)oc2cc3occ(-c4ccccc4)c3cc12	13
CCc1ccc(-c2coc3cc4oc(=O)c(-c5nsc(=O)o5)c(C)c4cc23)cc1	174

Biological target: T1, Proteasome subunit beta type-8 (Homo sapiens)
Assay: Inhibition of 26S immunoproteasome beta 5 chymotrypsin-like activity in human THP-1 intact cells using […] as substrate after 2 hrs by luciferase based assay
Format: cell-based
Conditions: not given

SMILES	inhibition
Cc1c(-c2nsc(=O)o2)c(=O)oc2cc3occ(C4CCCCC4)c3cc12	inactive
CCc1ccc(-c2coc3cc4oc(=O)c(-c5nsc(=O)o5)c(C)c4cc23)cc1	inactive

Test system: PBMC
Assay: Inhibition of LPS-induced IL-6 secretion in human PBMC at 10 uM preincubated for 1 hr followed by LPS addition and measured after 24 hrs by cytometric bead array-based FACS analysis
Format: functional, cell-based
Conditions: not given

SMILES	inhibition
Cc1c(-c2nsc(=O)o2)c(=O)oc2cc3occ(C4CCCCC4)c3cc12	Active
CCc1ccc(-c2coc3cc4oc(=O)c(-c5nsc(=O)o5)c(C)c4cc23)cc1	Active

Biological target: T4, Proteasome Macropain subunit MB1 (Homo sapiens, UniProt P28074)
T4 sequence (P28074 whole entry): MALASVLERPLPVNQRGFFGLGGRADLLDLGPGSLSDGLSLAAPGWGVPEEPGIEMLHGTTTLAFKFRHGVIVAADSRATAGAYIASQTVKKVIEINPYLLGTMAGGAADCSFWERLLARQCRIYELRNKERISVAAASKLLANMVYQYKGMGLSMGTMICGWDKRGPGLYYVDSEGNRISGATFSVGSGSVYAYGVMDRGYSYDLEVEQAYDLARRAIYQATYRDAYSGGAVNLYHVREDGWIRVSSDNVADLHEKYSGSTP
Assay: Inhibition of human constitutive proteasome beta 5 subunit at 10 uM using Suc-LLVY-AMC as substrate preincubated for 30 mins followed by substrate addition measured for 120 mins by fluorescence based assay
Conditions: 2 h
How it was run: as §1

SMILES	inhibition (INH)
Cc1c(-c2nsc(=O)o2)c(=O)oc2cc3occ(C4CCCCC4)c3cc12	Not Active
Cc1c(-c2nsc(=O)o2)c(=O)oc2cc3occ(C4CCCC4)c3cc12	Not Active
CCc1ccc(-c2coc3cc4oc(=O)c(-c5nsc(=O)o5)c(C)c4cc23)cc1	Not Active

Biological target: T1, Proteasome subunit beta type-8 (Homo sapiens)
Assay: Time-dependent inhibition of human immunoproteasome beta 5i subunit assessed as increase in IC50 value using Suc-LLVY-AMC as substrate co-incubated with substrate without preincubation by fluorescence based analysis relative to 30 mins preincubated compound-treated control
Conditions: not given
How it was run: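 IC50 against immunoproteasome beta5i (Suc-LLVY-AMC) determined without pre-incubating compound with enzyme before substrate addition, compared against pre-incubated assay.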

SMILES	inhibition
Cc1c(-c2nsc(=O)o2)c(=O)oc2cc3occ(C4CCCCC4)c3cc12	Active
CCc1ccc(-c2coc3cc4oc(=O)c(-c5nsc(=O)o5)c(C)c4cc23)cc1	Active

Test system: PBMC
Assay: Inhibition of LPS-induced IL-1beta production in human PBMC at 10 uM preincubated for 1 hr followed by LPS addition and measured after 24 hrs by cytometric bead array-based FACS analysis
Format: functional, cell-based
Conditions: not given

SMILES	inhibition
Cc1c(-c2nsc(=O)o2)c(=O)oc2cc3occ(C4CCCCC4)c3cc12	inactive
CCc1ccc(-c2coc3cc4oc(=O)c(-c5nsc(=O)o5)c(C)c4cc23)cc1	inactive

Biological target: T1, Proteasome subunit beta type-8 (Homo sapiens)
Assay: Inhibition of 26S immunoproteasome beta 5 chymotrypsin-like activity in human HeLa intact cells using […] as substrate after 2 hrs by luciferase based assay
Format: cell-based
Conditions: not given

SMILES	inhibition
Cc1c(-c2nsc(=O)o2)c(=O)oc2cc3occ(C4CCCCC4)c3cc12	inactive
CCc1ccc(-c2coc3cc4oc(=O)c(-c5nsc(=O)o5)c(C)c4cc23)cc1	inactive

Test system: PBMC
Assay: Inhibition of LPS-induced IL-8 production in human PBMC at 10 uM preincubated for 1 hr followed by LPS addition and measured after 24 hrs by cytometric bead array-based FACS analysis
Format: functional, cell-based
Conditions: not given

SMILES	inhibition
Cc1c(-c2nsc(=O)o2)c(=O)oc2cc3occ(C4CCCCC4)c3cc12	inactive
CCc1ccc(-c2coc3cc4oc(=O)c(-c5nsc(=O)o5)c(C)c4cc23)cc1	inactive

Biological target: T5, Proteasome subunit beta type-9 (Homo sapiens) (UniProt P28065)
T5 sequence (whole entry): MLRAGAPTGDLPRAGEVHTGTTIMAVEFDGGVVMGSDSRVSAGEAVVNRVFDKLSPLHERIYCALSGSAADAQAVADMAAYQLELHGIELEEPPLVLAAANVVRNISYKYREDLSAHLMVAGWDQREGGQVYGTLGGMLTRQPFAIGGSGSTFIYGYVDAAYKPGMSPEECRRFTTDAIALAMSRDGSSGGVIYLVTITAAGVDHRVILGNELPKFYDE
Assay: Inhibition of human immunoproteasome beta 1i subunit at 10 uM using Ac-PAL-AMC as substrate preincubated for 30 mins followed by substrate addition measured for 120 mins by fluorescence based assay
Conditions: not given
How it was run: as §1

SMILES	inhibition
Cc1c(-c2nsc(=O)o2)c(=O)oc2cc3occ(C4CCCCC4)c3cc12	inactive
Cc1c(-c2nsc(=O)o2)c(=O)oc2cc3occ(C4CCCC4)c3cc12	inactive
CCc1ccc(-c2coc3cc4oc(=O)c(-c5nsc(=O)o5)c(C)c4cc23)cc1	inactive

Test system: PBMC
Assay: Inhibition of LPS-induced IL-12p70 production in human PBMC at 10 uM preincubated for 1 hr followed by LPS addition and measured after 24 hrs by cytometric bead array-based FACS analysis
Format: functional, cell-based
Conditions: not given

SMILES	inhibition
Cc1c(-c2nsc(=O)o2)c(=O)oc2cc3occ(C4CCCCC4)c3cc12	inactive
CCc1ccc(-c2coc3cc4oc(=O)c(-c5nsc(=O)o5)c(C)c4cc23)cc1	inactive

Biological target: T3, Proteasome subunit beta type-8
Assay: Inhibition of 20S immunoproteasome beta 5 chymotrypsin-like activity in human THP-1 cell lysates using Suc-LLVY-AMC as substrate preincubated for 30 mins followed by substrate addition and measured for 90 mins by fluorescence based assay
Format: subcellular, Lysate
Conditions: not given
How it was run: (§2)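 Compounds incubated with cell lysates (HeLa: predominantly constitutive proteasome; THP-1: high immunoproteasome) and beta5 activity read with fluorogenic Suc-LLVY-AMC; IC50 determined.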

SMILES	IC50 [nM]
Cc1c(-c2nsc(=O)o2)c(=O)oc2cc3occ(C4CCCCC4)c3cc12	1010
CCc1ccc(-c2coc3cc4oc(=O)c(-c5nsc(=O)o5)c(C)c4cc23)cc1	1530

Test system: PBMC
Assay: Inhibition of LPS-induced TNFalpha production in human PBMC at 10 uM preincubated for 1 hr followed by LPS addition and measured after 24 hrs by cytometric bead array-based FACS analysis
Format: functional, cell-based
Conditions: not given

SMILES	inhibition
Cc1c(-c2nsc(=O)o2)c(=O)oc2cc3occ(C4CCCCC4)c3cc12	inactive
CCc1ccc(-c2coc3cc4oc(=O)c(-c5nsc(=O)o5)c(C)c4cc23)cc1	inactive

Biological target: T1, Proteasome subunit beta type-8 (Homo sapiens)
Assay: Inhibition of 20S immunoproteasome beta 5 chymotrypsin-like activity in human HeLa cell lysates using Suc-LLVY-AMC as substrate preincubated for 30 mins followed by substrate addition and measured for 90 mins by fluorescence based assay
Format: subcellular
Conditions: Lysate
How it was run: as §2

SMILES	inhibition
Cc1c(-c2nsc(=O)o2)c(=O)oc2cc3occ(C4CCCCC4)c3cc12	Active
CCc1ccc(-c2coc3cc4oc(=O)c(-c5nsc(=O)o5)c(C)c4cc23)cc1	Active

Biological target: T4, Proteasome Macropain subunit MB1
Assay: Inhibition of human constitutive proteasome beta 5 subunit using Suc-LLVY-AMC as substrate preincubated for 30 mins followed by substrate addition measured for 120 mins by fluorescence based assay
Conditions: not given

SMILES	IC50
Cc1c(-c2nsc(=O)o2)c(=O)oc2cc3occ(C4CCCCC4)c3cc12	Nd(Insoluble)
Cc1c(-c2nsc(=O)o2)c(=O)oc2cc3occ(C4CCCC4)c3cc12	Nd(Insoluble)
CCc1ccc(-c2coc3cc4oc(=O)c(-c5nsc(=O)o5)c(C)c4cc23)cc1	Nd(Insoluble)

Biological target: T6, Proteasome subunit beta type-10 (Homo sapiens, UniProt P40306)
T6 sequence (P40306 whole entry): T2 sequence (whole entry)
Assay: Inhibition of human immunoproteasome beta 2i subunit using Boc-LRR-AMC as substrate preincubated for 30 mins followed by substrate addition measured for 120 mins by fluorescence based assay
Conditions: not given

SMILES	IC50
Cc1c(-c2nsc(=O)o2)c(=O)oc2cc3occ(C4CCCCC4)c3cc12	Nd(Insoluble)
Cc1c(-c2nsc(=O)o2)c(=O)oc2cc3occ(C4CCCC4)c3cc12	Nd(Insoluble)
CCc1ccc(-c2coc3cc4oc(=O)c(-c5nsc(=O)o5)c(C)c4cc23)cc1	Nd(Insoluble)

Biological target: T7, Proteasome subunit beta type-9 (Homo sapiens, UniProt P28065)
T7 sequence (P28065 whole entry): T5 sequence (whole entry)
Assay: Inhibition of human immunoproteasome beta 1i subunit using Ac-PAL-AMC as substrate preincubated for 30 mins followed by substrate addition measured for 120 mins by fluorescence based assay
Conditions: not given

SMILES	IC50
Cc1c(-c2nsc(=O)o2)c(=O)oc2cc3occ(C4CCCCC4)c3cc12	Nd(Insoluble)
Cc1c(-c2nsc(=O)o2)c(=O)oc2cc3occ(C4CCCC4)c3cc12	Nd(Insoluble)
CCc1ccc(-c2coc3cc4oc(=O)c(-c5nsc(=O)o5)c(C)c4cc23)cc1	Nd(Insoluble)
